# Experimental data gathered from unrelated publications.
# Lines come from different studies, so protocols differ.
# Cell line: MCF7
# Effect on: cell growth or viability
Structure (SMILES),method,time,IC50
O=S(=O)(NN=Cc1cn(CCN2CCOCC2)c2ccccc12)c1ccc(Cl)cc1,MTT,48 h,13.2 µM
Clc1ccc(-c2nc3ccccc3[nH]2)cc1Cl,MTT,48 h,11.1 µM
Oc1ncnc2cc(Nc3nc(-c4ccc(Br)cc4)cs3)ccc12,MTT,,4.92 µM
CC1(C)CC[C@]2(C(=O)O)CC[C@]3(C)C(=CC[C@@H]4[C@@]5(C)CC[C@H](O)C(C)(C)[C@@H]5CC[C@]43C)[C@@H]2C1,MTT,48 h,> 100 µM
O=C(N/N=C/CN1CCCCC1)Nc1cc2c(Nc3ccc(F)c(Cl)c3)ncnc2cc1O[C@H]1CCOC1,MTT,72 h,1.53 µM
COc1ccnc(-c2cc(OC)ccn2)c1,MTT,48 h,> 50 µM
CCN(CC)C(=S)NC(=O)c1ccc2ccccc2c1,,48 h,4.72 µM
O=[N+]([O-])c1cccc(-c2nc3ccccc3[nH]2)c1,MTT,48 h,24.4 µM
COc1cc(/C=C/C(=O)c2ccc(NC(=O)c3ccccc3CN3C(=O)c4ccccc4C3=O)cc2)cc(OC)c1OC,MTT,72 h,1.88 µM
O=C(N/N=C/c1cccn1CCCN1CCCC1)Nc1cc2c(Nc3ccc(F)c(Cl)c3)ncnc2cc1O[C@H]1CCOC1,MTT,72 h,2.41 µM
CC(C)Cc1ccc(-c2nn(-c3ccc(S(C)(=O)=O)cc3)cc2/C=N/N=c2\[nH]c(-c3ccc(Br)cc3)cs2)cc1,MTT,48 h,8.26 µM
Cc1ccc2nc(-c3cc(Br)ccc3O)[nH]c2c1,MTT,48 h,4.37 µM
FC(F)(F)c1cccc(Nc2ncnc3ccc(-c4ccsc4)cc23)c1,MTT,24 h,4.39 µM
Cc1ccc2nc(-c3ccc(Cl)cc3Cl)[nH]c2c1,MTT,48 h,57.2 µM
O=C(/N=C1\S/C(=C\c2ccc(Cl)cc2)C(=O)N1C1CCCCC1)c1ccc2ccccc2c1,,48 h,6.93 µM
COc1cc(CNCC2CCNCC2)ccc1OCc1cccc(C)c1,MTT,72 h,> 100 µM
CCOc1ccc(-c2nc3ccc(C)cc3[nH]2)cc1,MTT,48 h,> 100 µM
Cc1occc(=O)c1[O-].[Cl-].[W+4].c1cc[cH-]c1.c1cc[cH-]c1,MTT,,330 µM
Cc1ccc2nc(-c3ccc(F)cc3)n(Cc3ccccc3)c2c1,MTT,,43.1 µM
O=C(O)c1ccc(-n2nc(Oc3ccccc3)nc2/N=C/c2cc([N+](=O)[O-])ccc2O)cc1,MTT,,21.6 µM
O=C(N/N=C/c1cccn1CCCN1CCOCC1)Nc1cc2c(Nc3ccc(F)c(Cl)c3)ncnc2cc1O[C@H]1CCOC1,MTT,72 h,5.57 µM
O=c1c(O)c(-c2ccc(O)c(O)c2)oc2cc(O)cc(O)c12,WST-1,48 h,11.7 µM
Cc1cc(=O)[nH]c(=O)n1Cc1cn(-c2c3ccccc3nc3ccccc23)nn1,MTT,,2.7 µM
COc1ccc(-c2ccc3ncnc(Nc4cccc(C(F)(F)F)c4)c3c2)cc1,MTT,24 h,11.7 µM
CS(=O)(=O)c1nc(N)n(-c2ccc(C(=O)O)cc2)n1,MTT,,21.9 µM
